In data set [1] the test system is Plasmodium falciparum. Nature of the data set: Antimalarial activity against Plasmodium falciparum K1 infected in human erythrocytes after 72 hrs by lactate dehydrogenase assay. The conditions noted are these: K1, 72 h. It is filed as functional, organism-based. The essentials:
(§1)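 In vitro assay against the P. falciparum strains K1 (drug-resistant) and FCR3 (drug-sensitive). The value is reported as an IC50 in ng/mL.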

Data set [2] can be described thus: Selectivity index, ratio of IC50 for human […] cells to IC50 for Plasmodium falciparum FCR-3. It is filed as toxicity, cell-based. The conditions noted are these: […] cells (cytotoxicity) versus Plasmodium falciparum FCR-3, read-out: Ratio IC50. The gist of the method: (§2)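 SI is the MRC-5 cytotoxicity IC50 (ng/mL) divided by the antimalarial IC50 (ng/mL) against the FCR3 or K1 strain. Both IC50s come from the same in vitro test series.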

Data set [3] can be described thus: Selectivity index, ratio of IC50 for human […] cells to IC50 for Plasmodium falciparum K1. The following applies: MCR5 cells (cytotoxicity) versus Plasmodium falciparum K1, read-out: Ratio IC50. It is filed as toxicity, cell-based. The essentials: as §2
The subject of data set [4] is Plasmodium falciparum. As to the kind of experiment: Antimalarial activity against Plasmodium falciparum FCR-3 infected in human erythrocytes after 72 hrs by lactate dehydrogenase assay. It is filed as functional, cell-based. The following applies: FCR-3/Gambia. The essentials:
as §1

Data set [5] in a line: Cytotoxicity against human […] cells after 7 days by MTT assay. It is filed as cell-based. The conditions noted are these: 168 h. The gist of the method:
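Cytotoxicity was tested on MRC-5, a human diploid embryonic cell line. The value is reported as an IC50 in ng/mL.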
On the technique in general: Tetrazolium dyes change colour on reduction, which living cells bring about.

The record followed here is ChEMBL document CHEMBL2346607, “Borrelidin analogues with antimalarial activity: design, synthesis and biological evaluation against Plasmodium falciparum parasites” (Bioorg Med Chem Lett, 2013).

Values after ≈ are worked out from the molar mass of the structure shown. A value given as a limit tells only on which side of the number the result lay.

Take `C[C@@H]1C[C@H](C)C[C@H](C)[C@@H](O)CC(=O)O[C@H]([C@@H]2CCC[C@H]2C(=O)O)CCCCC(C#N)[C@H](O)[C@@H](C)C1` (stereo not given in full): the IC50 in data set [1] and in data set [4] was 130 ng/mL (≈ 0.263 µM) in each case. Further, the selectivity ratio in data set [2] and in data set [3] was 102 in each case.

With `C#CCOC(=O)[C@@H]1CCC[C@H]1[C@@H]1C/C=C/C=C(/C#N)[C@H](O)[C@@H](C)C[C@H](C)C[C@H](C)C[C@H](C)[C@@H](O)CC(=O)O1`, the IC50 turned out to be 2.6 ng/mL (≈ 0.00493 µM) in data set [1], 1.2 µg/mL (≈ 2.27 µM) in data set [5] and 5 ng/mL (≈ 0.00948 µM) in data set [4]. For the same compound, the results for the selectivity ratio in data set [2] and in data set [3] were 240 and 462, respectively.

On to `C[C@@H]1C[C@H](C)C[C@H](C)[C@@H](O)CC(=O)O[C@H]([C@@H]2CCC[C@H]2C(=O)OCCN(C)C)C/C=C/C=C(/C#N)[C@H](O)[C@@H](C)C1`, for which the IC50 in data set [1] is 0.31 ng/mL (≈ 0.000553 µM); in data set [5] it was 0.18 µg/mL (≈ 0.321 µM); in data set [4], 0.24 ng/mL (≈ 0.000428 µM). In addition, the selectivity ratio was determined as 750 in data set [2] and 581 in data set [3].

As for `C[C@@H]1C[C@H](C)C[C@H](C)[C@@H](O)CC(=O)O[C@H]([C@@H]2CCC[C@H]2C(=O)N[C@@H](CO)C(=O)O)C/C=C/C=C(/C#N)[C@H](O)[C@@H](C)C1`, the IC50 in data set [1] was 140 ng/mL (≈ 0.243 µM); in data set [5], > 1000 µg/mL; in data set [4] it was 200 ng/mL (≈ 0.347 µM). The selectivity ratio in data set [2] was > 500; in data set [3], > 714.

Take `C[C@@H]1C[C@H](C)C[C@H](C)[C@@H](O)CC(=O)O[C@H]([C@@H]2CCC[C@H]2C(=O)OCc2ccccc2)C/C=C/C=C(/C#N)[C@H](O)[C@@H](C)C1`: the half-inhibitory concentration (IC50) in data set [1] is 24.6 ng/mL (≈ 0.0424 µM); in data set [5], 4.05 µg/mL (≈ 6.99 µM); in data set [4], 20.5 ng/mL (≈ 0.0354 µM). The selectivity ratio in data set [2] came to 198; in data set [3] it was 165.

With `C[C@@H]1C[C@H](C)C[C@H](C)[C@@H](O)CC(=O)O[C@H]([C@@H]2CCC[C@H]2C(=O)OCc2cn(-c3cccnc3)nn2)C/C=C/C=C(/C#N)[C@H](O)[C@@H](C)C1`, the IC50 in data set [1] was 2.9 ng/mL (≈ 0.00448 µM); in data set [5] it was 0.41 µg/mL (≈ 0.633 µM); in data set [4] it was 4.8 ng/mL (≈ 0.00741 µM). The selectivity ratio in data set [2] stood at 86; in data set [3] it was 143.

With `CCCSC(=O)[C@@H]1CCC[C@H]1[C@@H]1C/C=C/C=C(/C#N)[C@H](O)[C@@H](C)C[C@H](C)C[C@H](C)C[C@H](C)[C@@H](O)CC(=O)O1`, the IC50 worked out at 167 ng/mL (≈ 0.305 µM) in data set [1], 3.4 µg/mL (≈ 6.21 µM) in data set [5] and 280 ng/mL (≈ 0.511 µM) in data set [4]. Also, the selectivity ratio turned out to be 12 in data set [2] and 20 in data set [3].

For `CCN(CC)CCCC(C)Nc1ccnc2cc(Cl)ccc12` (stereo not given) [CHLOROQUINE], the IC50 in data set [5] was determined as 18.6 µg/mL (≈ 58.1 µM).

Regarding `C[C@@H]1CC[C@H]2[C@@H](C)C(=O)O[C@@H]3O[C@@]4(C)CC[C@@H]1[C@]32OO4` [ARTEMISININ], the selectivity ratio in data set [2] and in data set [3] was 7530 each time. In addition, the IC50 in data set [5] was found to be 45.2 µg/mL (≈ 160 µM).

Turning to `CC(=O)O[C@H]1CC(=O)O[C@H]([C@@H]2CCC[C@H]2C(=O)O)C/C=C/C=C(/C#N)[C@H](OC(C)=O)[C@@H](C)C[C@H](C)C[C@H](C)C[C@@H]1C`, the 50% inhibitory concentration (IC50) in data set [1] turned out to be 107 ng/mL (≈ 0.186 µM); in data set [5] it was 55.7 µg/mL (≈ 97.1 µM); in data set [4], 120 ng/mL (≈ 0.209 µM). Besides, the selectivity ratio in data set [2] turned out to be 464; in data set [3], 522.

Regarding `C[C@@H]1C[C@H](C)C[C@H](C)[C@@H](O)CC(=O)O[C@H]([C@@H]2CCC[C@H]2C(=O)N[C@@H](C)C(=O)O)C/C=C/C=C(/C#N)[C@H](O)[C@@H](C)C1`, the selectivity ratio in data set [2] is 4190. The compound also returned an IC50 in data set [4] of 13 ng/mL (≈ 0.0232 µM).

In the case of `C[C@@H]1C[C@H](C)C[C@H](C)[C@@H](O)CC(=O)O[C@H]([C@@H]2CCC[C@H]2C(=O)NCC(=O)O)C/C=C/C=C(/C#N)[C@H](O)[C@@H](C)C1`, the 50% inhibitory concentration (IC50) was 21 ng/mL (≈ 0.0384 µM) in data set [1], 58.9 µg/mL (≈ 108 µM) in data set [5] and 31 ng/mL (≈ 0.0567 µM) in data set [4]. Further, the figures for the selectivity ratio in data set [2] and in data set [3] were 1900 and 2850, respectively.

With `C[C@@H]1C[C@H](C)C[C@H](C)[C@@H](O)CC(=O)O[C@H]([C@@H]2CCC[C@H]2C(=O)OCc2cn(-c3cnc4ccccc4c3)nn2)C/C=C/C=C(/C#N)[C@H](O)[C@@H](C)C1`, the IC50 in data set [1] was 0.067 ng/mL (≈ 9.6e-05 µM); in data set [5] it was 1.05 µg/mL (≈ 1.5 µM); in data set [4] it was 0.079 ng/mL (≈ 0.000113 µM). Besides, the values for the selectivity ratio in data set [2] and in data set [3] were 13400 and 15600, respectively.

For `CCCOC(=O)[C@@H]1CCC[C@H]1[C@@H]1C/C=C/C=C(/C#N)[C@H](O)[C@@H](C)C[C@H](C)C[C@H](C)C[C@H](C)[C@@H](O)CC(=O)O1`, the half-maximal inhibitory concentration (IC50) is 90.4 ng/mL (≈ 0.17 µM) in data set [1], 18.2 µg/mL (≈ 34.2 µM) in data set [5] and 78.8 ng/mL (≈ 0.148 µM) in data set [4]. Also, the selectivity ratio stood at 232 in data set [2] and 202 in data set [3].

`C[C@@H]1C[C@H](C)C[C@H](C)[C@@H](O)CC(=O)O[C@H]([C@@H]2CCC[C@H]2C(=O)O)C/C=C/C=C(/C#N)[C@H](O)[C@@H](C)C1` [BORRELIDIN]: the values for the IC50 in data set [1], in data set [5] and in data set [4] were 0.93 ng/mL (≈ 0.0019 µM), 0.201 µg/mL (≈ 0.41 µM) and 0.88 ng/mL (≈ 0.0018 µM), respectively. Besides, the selectivity ratio in data set [2] turned out to be 228; in data set [3], 216.

For the compound `CC[C@H](C)[C@H](NC(=O)[C@@H]1CCC[C@H]1[C@@H]1C/C=C/C=C(/C#N)[C@H](O)[C@@H](C)C[C@H](C)C[C@H](C)C[C@H](C)[C@@H](O)CC(=O)O1)C(=O)O`, the IC50 in data set [1] turned out to be 18 ng/mL (≈ 0.0299 µM); in data set [5] it was 64 µg/mL (≈ 106 µM); in data set [4] it was 12 ng/mL (≈ 0.0199 µM). Moreover, the selectivity ratio was 5330 in data set [2] and 3200 in data set [3].

Regarding `C=CCOC(=O)[C@@H]1CCC[C@H]1[C@@H]1C/C=C/C=C(/C#N)[C@H](O)[C@@H](C)C[C@H](C)C[C@H](C)C[C@H](C)[C@@H](O)CC(=O)O1`, the IC50 is 77.7 ng/mL (≈ 0.147 µM) in data set [1], 4.63 µg/mL (≈ 8.74 µM) in data set [5] and 39.2 ng/mL (≈ 0.074 µM) in data set [4]. Moreover, the results for the selectivity ratio in data set [2] and in data set [3] were 118 and 59.6, respectively.

With `C[C@@H]1C[C@H](C)C[C@H](C)[C@@H](O)CC(=O)O[C@H]([C@@H]2CCC[C@H]2C(=O)OCCN2CCOCC2)C/C=C/C=C(/C#N)[C@H](O)[C@@H](C)C1`, the values for the IC50 in data set [1], in data set [5] and in data set [4] were 0.62 ng/mL (≈ 0.00103 µM), 0.26 µg/mL (≈ 0.431 µM) and 0.43 ng/mL (≈ 0.000713 µM), respectively. Moreover, the results for the selectivity ratio in data set [2] and in data set [3] were 604 and 419, respectively.

For the compound `CCOC(=O)[C@@H]1CCC[C@H]1[C@@H]1C/C=C/C=C(/C#N)[C@H](O)[C@@H](C)C[C@H](C)C[C@H](C)C[C@H](C)[C@@H](O)CC(=O)O1`, the IC50 turned out to be 67.8 ng/mL (≈ 0.131 µM) in data set [1], 21.9 µg/mL (≈ 42.3 µM) in data set [5] and 23.3 ng/mL (≈ 0.045 µM) in data set [4]. Further, the selectivity ratio was determined as 939 in data set [2] and 323 in data set [3].

With `C[C@@H]1C[C@H](C)C[C@H](C)[C@@H](O)CC(=O)O[C@H]([C@@H]2CCC[C@H]2C(=O)OCc2cn(C34CC5CC(CC(C5)C3)C4)nn2)C/C=C/C=C(/C#N)[C@H](O)[C@@H](C)C1`, the IC50 was 70 ng/mL (≈ 0.0993 µM) in data set [1], 2.7 µg/mL (≈ 3.83 µM) in data set [5] and 168 ng/mL (≈ 0.238 µM) in data set [4]. For the same compound, the selectivity ratio is 16 in data set [2] and 39 in data set [3].

By IC50 is commonly meant the concentration that inhibits the measured activity by half. Low values mean greater potency, high ones weaker potency.
